From ChEMBL document CHEMBL1123005, “1-Azacycloalkyl-1,4-benzodiazepin-2-ones with antianxiety-antidepressant actions” (J Med Chem, 1985)
The source made the active and inactive calls. The calls are words filed in the database; no cut-off is given here.

Columns and labels:
[1] = molecular target: GABA-A receptor; anion channel (Rattus norvegicus) (UniProt O09028+P15431+P18506+P18508+P19969+P20236+P23574+P23576+P28471+P28473+P30191+P62813+P63079+P63138+Q91ZM7+Q9ES14); assay: Binding constant was determined by displacing potential to [3H]-diazepam binding in cerebral cortex homogenates of rat; assay type: tissue-based
Outline: (§1)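 Wistar rat cerebral cortex homogenate incubated with compound and 2 nM [3H]diazepam at 0 °C for 60 min. Bound label trapped on glass filters and counted by scintillation. Ki = IC50/(1 + L/Kd).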

[2] = system: Mus musculus; assay: Effective dose against pentylenetetrazole intoxicity in mice administered orally; NE = no effect at dose 50 mg/kg; assay type: functional, organism-based; design: dose 50 mg/kg
[3] = system: Mus musculus; assay: Effective dose against pentylenetetrazole intoxicity in mice administered through subcutaneous route; NE = no effect at 10 mg/kg; assay type: functional, organism-based; design: dose 10 mg/kg
[4] = system: Mus musculus; assay: Effective dose against pentylenetetrazole intoxicity in mice administered orally; assay type: functional
[5] = system: Mus musculus; assay: Effective dose against tetrabenazine induced ptosis in mice administered orally; assay type: functional
Outline: (§2)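 Male DS mice, 20-27 g, groups of five. Compound given po or sc in saline or gum arabic at 0.1 mL/10 g. Tetrabenazine 50 mg/kg sc given 1, 4 or 24 h later. Ptosis scored 1-4 at 1 h after TBZ, with ridit transformation. Dose for 50% prevention by regression.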

[6] = Acute toxicity was measured in mice after peroral administration (1293-1506); assay type: organism-based; settings: mouse, in vivo, po
Outline: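 Male DS mice, 20-26 g, given compound orally; mortality checked the day after treatment in groups of 10. LD50 by probit method, or by up-and-down method of Brownlee et al. (n = 5) where estimated.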

[7] = system: Rattus norvegicus; assay: Effective dose was evaluated by their anticonflict effect in rats when administered through oral route; assay type: functional
Outline: (§3)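 Wistar rats in groups of 5-8, Geller-Seifter conflict procedure. Rats trained to lever-press for food on a variable-interval 60-s schedule. Oral dosing. A dose counted positive when shocks exceeded 12 or shock ratio exceeded 4 over four consecutive tone periods. ED50 with 95% limits by probit.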

[8] = species on record: Rattus norvegicus; assay: Inhibitory activity against uptake of [3H]norepinephrine into rat brain synaptosomes.; assay type: functional
Outline: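 P2 synaptosomes from male Wistar rat cerebral cortex incubated with [3H]norepinephrine at 37 °C for 20 min, with compound at 5-6 concentrations. Stopped by Krebs-Henseleit dilution and glass-fibre filtration, then scintillation counting. IC50 taken as the concentration giving 50% uptake inhibition.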

[9] = system: Mus musculus; assay: Effective dose against tetrabenazine induced ptosis in mice administered subcutaneously; assay type: functional; settings: sc; outline: as §2
[10] = system: Mus musculus; assay: Effective dose against pentylenetetrazole intoxicity in mice administered through subcutaneous route; assay type: functional; settings: sc
[11] = system: Rattus norvegicus; assay: Effective dose against anticonflict effect in rats when administered through oral route; assay type: functional; outline: as §3
[12] = system: Mus musculus; assay: Percent inhibition against tetrabenazine induced ptosis in mice administered orally at 50 mg/kg; assay type: functional; settings: route oral; outline: as §2
[13] = system: Mus musculus; assay: Percent inhibition against tetrabenazine induced ptosis in mice administered orally at 100 mg/kg; assay type: functional; settings: route oral; outline: as §2
[14] = system: Mus musculus; assay: Effective dose against pentylenetetrazole intoxicity in mice administered orally;NE = no effect at 50 mg/kg; assay type: functional, organism-based; design: dose 50 mg/kg
[15] = system: Mus musculus; assay: Percent inhibition against tetrabenazine induced ptosis in mice administered subcutaneously 50 mg/kg; assay type: functional; settings: sc, route subcutaneous; outline: as §2
[16] = system: Mus musculus; assay: Effective dose against pentylenetetrazole intoxicity in mice administered through subcutaneous route; NE = no effect at dose 10 mg/kg; assay type: functional, organism-based; design: dose 10 mg/kg
[17] = system: Mus musculus; assay: Effective dose against pentylenetetrazole intoxicity in mice administered orally; NE = not effective at dose 50 mg/kg; assay type: functional, organism-based; design: dose 50 mg/kg
[18] = system: Mus musculus; assay: Effective dose against pentylenetetrazole intoxicity in mice administered subcutaneously; NE = not effective at dose 10 mg/kg; assay type: functional, organism-based; design: dose 10 mg/kg
[19] = system: Mus musculus; assay: Percent Inhibition against pentylenetetrazole intoxicity in mice administered orally at 50 mg/kg; assay type: functional; settings: route oral
[20] = species on record: Rattus norvegicus; assay: Displacement of [3H]diazepam binding in rat cerebral cortex homogenates (Experiment 1); assay type: tissue-based; outline: as §1
[21] = species on record: Rattus norvegicus; assay: Displacement of [3H]diazepam binding to rat cerebral cortex homogenates (Experiment 2); assay type: tissue-based; outline: as §1
[22] = system: Mus musculus; assay: Effective dose against pentylenetetrazole intoxicity in mice administered through subcutaneous route; NE= no effect at 10 mg/kg; assay type: functional, organism-based; design: dose 10 mg/kg
[23] = Mus musculus, po, read-out: ED50

SMILES | K2 [1] [µM] | ED50 [4, 23] [mg/kg] | ED50 [5, 23] [mg/kg] | ED50 [9] [mg/kg] | also measured
O=C1CN=C(c2ccccc2)c2cc(Cl)ccc2N1C1CCNCC1 | 0.35 | 36.5 | 0.48 | 0.172 | ED50 [2]: inactive; ED50 [3]: inactive; ED50 [5]: 0.48 mg/kg; LD50 [6]: 1390 mg/kg; ED50 [7]: 11.8 mg/kg; IC50 [8]: 0.172 µM
CN1CCC(N2C(=O)CN=C(c3ccccc3F)c3cc(F)ccc32)CC1 | – | – | 1.62 | 0.27 | ED50 [10]: 26.9 mg/kg; ED50 [7]: 11.4 mg/kg; IC50 [8]: 53.7 µM
CN1CCC(N2C(=O)CN=C(c3ccccc3)c3cc(Br)ccc32)CC1 | 0.415 | 21.4 | 2.88 | – | ED50 [11]: 17.4 mg/kg
O=C1CN=C(c2ccccc2Cl)c2cc(Cl)ccc2N1C1CCNC1 (stereo not drawn) | 0.027 | 9.63 | – | 12.6 | inhibition in vivo at 50 mg/kg [12]: 34%
CN1CCC(N2C(=O)CN=C(c3ccccc3Cl)c3cc(Cl)ccc32)C1 (stereo not drawn) | 0.05 | 5.78 | – | – | inhibition in vivo at 100 mg/kg [13]: 61%
Cc1ccc2c(c1)C(c1ccccc1F)=NCC(=O)N2C1CCN(C)CC1 | 0.26 | – | – | 0.84 | ED50 [3]: inactive
O=C1C(O)N=C(c2ccccc2F)c2cc(Cl)ccc2N1C1CCNCC1 (stereo not drawn) | 0.14 | 12.5 | 6.51 | – | ED50 [7]: 8.8 mg/kg
COc1ccc2c(c1)C(c1ccccc1F)=NCC(=O)N2C1CCN(C)CC1 | 1.26 | – | – | 1.24 | ED50 [3]: inactive
CN1CCC(N2C(=O)CN=C(c3ccccc3Cl)c3cc(F)ccc32)CC1 | 0.014 | 5.2 | 59.3 | – | –
CN(C)CCCN1c2ccccc2CCc2ccccc21 [IMIPRAMINE] | – | – | 2.14 | 0.8 | IC50 [8]: 0.085 µM
CN1CCC(N2C(=O)CN=C(c3ccccc3F)c3cc(Cl)c(Cl)cc32)CC1 | 0.8 | – | – | – | ED50 [14]: inactive; ED50 [3]: inactive; inhibition in vivo at 50 mg/kg [15]: 64%
O=C1C(O)N=C(c2ccccc2F)c2ccccc2N1C1CCNCC1 (stereo not drawn) | 0.36 | – | – | 0.23 | ED50 [16]: inactive
CN1CCC(N2C(=O)CN=C(c3ccccc3F)c3cc(Cl)ccc32)C1 (stereo not drawn) | 0.2 | 1.1 | 3.69 | – | –
O=C1CN=C(c2ccccc2Cl)c2cc(F)ccc2N1C1CCNCC1 | 0.012 | 29.4 | 13.5 | – | IC50 [8]: 0.877 µM
CN1CCC(N2C(=O)CN=C(c3ccccc3F)c3cc(Br)ccc32)CC1 | 0.049 | 1.61 | 3.85 | 2.45 | ED50 [10]: 0.79 mg/kg; ED50 [7]: 1.23 mg/kg
CN1CCCC(N2C(=O)CN=C(c3ccccc3Cl)c3cc(Cl)ccc32)C1 (stereo not drawn) | 0.016 | 12 | – | – | inhibition in vivo at 100 mg/kg [13]: 21%
CN1CCC(N2C(=O)CN=C(c3ccccc3)c3ccccc32)CC1 | – | – | 0.38 | 0.26 | ED50 [17]: inactive; ED50 [18]: inactive
CN1CCC(N2C(=O)CN=C(c3ccccc3F)c3ccccc32)CC1 | 0.2 | – | – | 0.21 | inhibition in vivo at 50 mg/kg [19]: 37.5%
CN1CCC(N2C(=O)CN=C(c3ccccc3F)c3cc(Cl)ccc32)CC1 | – | 2.7 | 2.13 | 1.3 | ED50 [10]: 0.71 mg/kg; ED50 [4]: 5.28 mg/kg; ED50 [5]: 1.12 mg/kg; ED50 [7]: 3.67 mg/kg
CN1CCC(N2C(=O)CN=C(c3ccccc3F)c3cc([N+](=O)[O-])ccc32)CC1 | – | – | – | 17.7 | K2 [20]: 8.3 µM; K2 [21]: 24 µM; ED50 [22]: inactive
